Data as given in ChEMBL document CHEMBL4699393, “Meridianin D analogues possess antibiofilm activity against Mycobacterium smegmatis” (RSC Med Chem, 2020).
≈ marks a conversion by molar mass, not a printed value.

Columns and labels:
[1] = tested on: Mycolicibacterium smegmatis; assay: Antibiofilm activity against Mycobacterium smegmatis mc2 155 ATCC 700084 assessed as dispersion of preformed biofilms measured after 24 hrs by crystal violet reporter assay; format: functional, organism-based; conditions: MC2 155 ATCC 700084, 24 h
Outline: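 Cultures (48 h) diluted to 0.01 in M9 minimal salts with glucose, MgSO4 and CaCl2 in PVC plates. Biofilm grown stationary at 37 °C for 48 h, washed, then fresh medium with compound added for 24 h at 37 °C. Stained with 0.1% crystal violet 30 min, solubilised in 95% ethanol, OD540 read. Media blanks subtracted. Dispersion calculated against untreated biofilm wells. At least three repeats.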

[2] = tested on: Mycolicibacterium smegmatis; assay: Antibiofilm activity against Mycobacterium smegmatis mc2 155 ATCC 700084 assessed as inhibition of biofilm formation measured after 24 hrs by crystal violet reporter assay; format: functional, organism-based; conditions: MC2 155 ATCC 700084, 24 h
[3] = tested on: Mycolicibacterium smegmatis; assay: Potentiation of oxacillin-induced antibacterial activity against Mycobacterium smegmatis mc2 155 ATCC 700084 assessed as fold reduction in oxacillin MIC at 60 uM incubated for 48 hrs by alamarblue dye based broth microdilution method; format: functional
Outline: (§1)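 Inoculum from 48 h cultures set to 5 x 10^5 CFU/mL in 7H9 + ADC and pre-dosed with compound from DMSO stock at fixed concentration. β-lactam two-fold serially diluted from top concentration, with an antibiotic-only control series. Stationary 37 °C for 48 h, then alamarBlue for 8 h. MIC is the lowest blue (non-viable) well. Fold reduction is relative to the antibiotic-only MIC. Duplicates, at least two repeats.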

[4] = tested on: Mycolicibacterium smegmatis; assay: Potentiation of Cefoxitin-induced antibacterial activity against Mycobacterium smegmatis mc2 155 ATCC 700084 assessed as Cefoxitin MIC at 60 uM incubated for 48 hrs by alamarblue dye based broth microdilution method (reference value: 16 ug/ml); format: functional; outline: as §1
[5] = tested on: Mycolicibacterium smegmatis; assay: Potentiation of Cefotaxime-induced antibacterial activity against Mycobacterium smegmatis mc2 155 ATCC 700084 assessed as fold reduction in Cefotaxime MIC at 60 uM incubated for 48 hrs by alamarblue dye based broth microdilution method; format: functional; outline: as §1
[6] = tested on: Mycolicibacterium smegmatis; assay: Potentiation of Ampicillin-induced antibacterial activity against Mycobacterium smegmatis mc2 155 ATCC 700084 assessed as Ampicillin MIC at 60 uM incubated for 48 hrs by alamarblue dye based broth microdilution method (reference value: 128 ug/ml); format: functional; outline: as §1
[7] = tested on: Mycolicibacterium smegmatis; assay: Potentiation of Cefoxitin-induced antibacterial activity against Mycobacterium smegmatis mc2 155 ATCC 700084 assessed as fold reduction in Cefoxitin MIC at 60 uM incubated for 48 hrs by alamarblue dye based broth microdilution method; format: functional; outline: as §1
[8] = tested on: Mycolicibacterium smegmatis; assay: Potentiation of Oxacillin-induced antibacterial activity against Mycobacterium smegmatis mc2 155 ATCC 700084 assessed as Oxacillin MIC at 60 uM incubated for 48 hrs by alamarblue dye based broth microdilution method (Rvb =512 ug/ml); format: functional; outline: as §1
[9] = tested on: Mycolicibacterium smegmatis; assay: Potentiation of Ampicillin-induced antibacterial activity against Mycobacterium smegmatis mc2 155 ATCC 700084 assessed as fold reduction in Ampicillin MIC at 60 uM incubated for 48 hrs by alamarblue dye based broth microdilution method; format: functional; outline: as §1
[10] = tested on: Mycolicibacterium smegmatis; assay: Potentiation of Cefotaxime-induced antibacterial activity against Mycobacterium smegmatis mc2 155 ATCC 700084 assessed as Cefotaxime MIC at 60 uM incubated for 48 hrs by alamarblue dye based broth microdilution method (reference value: 128 ug/ml); format: functional; outline: as §1
[11] = tested on: Mycolicibacterium smegmatis; assay: Antibacterial activity against Mycobacterium smegmatis mc2 155 ATCC 700084 assessed as inhibition of bacterial growth incubated for 48 hrs by alamarblue dye based broth microdilution method; format: functional
Outline: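 Inoculum from 48 h cultures set to 5 x 10^5 CFU/mL in 7H9 + ADC. Compound in DMSO two-fold serially diluted from 200 µM top concentration. Stationary 37 °C for 48 h, then alamarBlue for 8 h at 37 °C. MIC is the lowest concentration with no viable bacteria (blue, not pink). Duplicate wells, at least two independent repeats.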

[12] = tested on: Mycolicibacterium smegmatis; assay: Potentiation of Ceftazidime-induced antibacterial activity against Mycobacterium smegmatis mc2 155 ATCC 700084 assessed as fold reduction in Ceftazidime MIC at 60 uM incubated for 48 hrs by alamarblue dye based broth microdilution method; format: functional; outline: as §1
[13] = tested on: Mycolicibacterium smegmatis; assay: Potentiation of Ceftazidime-induced antibacterial activity against Mycobacterium smegmatis mc2 155 ATCC 700084 assessed as Ceftazidime MIC at 60 uM incubated for 48 hrs by alamarblue dye based broth microdilution method (reference value: 512 ug/ml); format: functional; outline: as §1
[14] = Hemolytic activity in sheep RBC assessed as hemolysis at 500 uM measured after 1 hr by UV spectrometer analysis; format: ADME, cell-based, Ovis aries, Erythrocyte; conditions: sheep red blood cells (erythrocytes), read-out: Activity
Outline: (§2)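 Mechanically defibrinated sheep blood was centrifuged, and the cells were washed and resuspended in PBS three times, then diluted 10-fold. Compound was added from DMSO stock. Controls were 1% Triton X (100% lysis) and PBS (zero lysis). Samples were incubated 1 h at 37 °C with shaking at 200 rpm, then centrifuged. Supernatant was diluted 40-fold in distilled water and read at A540. Run in duplicate, repeated at least twice.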

[15] = Hemolytic activity in sheep RBC assessed as hemolysis at 200 uM measured after 1 hr by UV spectrometer analysis; format: ADME, cell-based, Ovis aries, Erythrocyte; conditions: sheep red blood cells (erythrocytes), read-out: Activity; outline: as §2

## CCCn1cc(-c2ccnc(N)n2)c2cc(Br)ccc21
[1]
  EC50: > 50 µM
[2]
  IC50: 15.1 µM

## CCCn1cc(-c2ccnc(N)n2)c2ccc(I)cc21
[1]
  EC50: > 50 µM
[2]
  IC50: > 50 µM

## Nc1nccc(-c2c[nH]c3ccc(F)cc23)n1
[1]
  EC50: > 50 µM
[2]
  IC50: 16 µM

## CN(C)c1nccc(-c2c[nH]c3ccc(Br)cc23)n1
[3]
  fold change (FC): 0
[4]
  MIC: 16 µg/mL
[5]
  fold change (FC): 0
[1]
  EC50: 35.7 µM
[6]
  MIC: 64 µg/mL
[7]
  fold change (FC): 0
[8]
  MIC: 512 µg/mL
[9]
  fold change (FC): 2
[2]
  IC50: 14.3 µM
[10]
  MIC: 128 µg/mL
[11]
  MIC: ≥ 200 µM
[12]
  fold change (FC): 0
[13]
  MIC: 512 µg/mL

## Nc1nccc(-c2cn(Cc3ccccc3)c3cc(Br)ccc23)n1
[1]
  EC50: > 50 µM
[2]
  IC50: 27.3 µM

## CCNc1nccc(-c2c[nH]c3ccc(Br)cc23)n1
[3]
  fold change (FC): 0
[4]
  MIC: 16 µg/mL
[5]
  fold change (FC): 0
[1]
  EC50: 39.3 µM
[6]
  MIC: 64 µg/mL
[7]
  fold change (FC): 0
[8]
  MIC: 512 µg/mL
[9]
  fold change (FC): 2
[2]
  IC50: 14.2 µM
[10]
  MIC: 128 µg/mL
[11]
  MIC: ≥ 200 µM
[12]
  fold change (FC): 0
[13]
  MIC: 512 µg/mL

## CC(C)Cn1cc(-c2ccnc(N)n2)c2cc(Br)ccc21
[1]
  EC50: > 50 µM
[2]
  IC50: 14.9 µM

## Nc1nccc(-c2c[nH]c3cc(F)ccc23)n1
[1]
  EC50: > 50 µM
[2]
  IC50: 21.6 µM

## Cc1ccc2[nH]cc(-c3ccnc(N)n3)c2c1
[1]
  EC50: > 50 µM
[2]
  IC50: 15.7 µM

## CCCn1cc(-c2ccnc(N)n2)c2ccc(Br)cc21
[1]
  EC50: > 50 µM
[2]
  IC50: 34.5 µM

## CC(C)Cn1cc(-c2ccnc(N)n2)c2ccc(Br)cc21
[1]
  EC50: > 50 µM
[2]
  IC50: 50.4 µM

## Nc1nccc(-c2c[nH]c3cccc(Br)c23)n1
[1]
  EC50: > 50 µM
[2]
  IC50: > 50 µM

## Nc1nccc(-c2c[nH]c3cc(Cl)ccc23)n1
[1]
  EC50: > 50 µM
[2]
  IC50: 26.6 µM

## Nc1nccc(-c2c[nH]c3ccc(Cl)cc23)n1
[1]
  EC50: > 50 µM
[2]
  IC50: 18.3 µM

## Brc1ccc2[nH]cc(-c3ccnc(NCc4ccccc4)n3)c2c1
[3]
  fold change (FC): 2
[4]
  MIC: 16 µg/mL
[5]
  fold change (FC): 2
[14]
  hemolysis at 1 h, 500 µM: 32%
[1]
  EC50: 28.3 µM
[6]
  MIC: 64 µg/mL
[7]
  fold change (FC): 0
[8]
  MIC: 256 µg/mL
[15]
  hemolysis at 1 h, 200 µM: 9%
[9]
  fold change (FC): 2
[2]
  IC50: 6.9 µM
[10]
  MIC: 64 µg/mL
[11]
  MIC: ≥ 200 µM
[12]
  fold change (FC): 0
[13]
  MIC: 512 µg/mL

## Nc1nccc(-c2c[nH]c3c(Br)cccc23)n1
[1]
  EC50: > 50 µM
[2]
  IC50: 26 µM

## Nc1ncc(-c2c[nH]c3cc(Cl)ccc23)[nH]1
[1]
  EC50: 33.7 µM
[2]
  IC50: 10.3 µM

## Nc1ncc(-c2c[nH]c3ccc(Cl)cc23)[nH]1
[1]
  EC50: > 50 µM
[2]
  IC50: 16 µM

## CCCCn1cc(-c2ccnc(N)n2)c2cc(Br)ccc21
[1]
  EC50: > 50 µM
[2]
  IC50: 22.7 µM

## CCn1cc(-c2ccnc(N)n2)c2ccc(Br)cc21
[1]
  EC50: > 50 µM
[2]
  IC50: 39.1 µM

## CNc1nccc(-c2c[nH]c3ccc(Br)cc23)n1
[3]
  fold change (FC): 2
[4]
  MIC: 16 µg/mL
[5]
  fold change (FC): 2
[1]
  EC50: 45 µM
[6]
  MIC: 64 µg/mL
[7]
  fold change (FC): 0
[8]
  MIC: 256 µg/mL
[9]
  fold change (FC): 2
[2]
  IC50: 25.5 µM
[10]
  MIC: 64 µg/mL
[11]
  MIC: ≥ 200 µM
[12]
  fold change (FC): 0
[13]
  MIC: 512 µg/mL

## Nc1nccc(-c2c[nH]c3ccc(I)cc23)n1
[3]
  fold change (FC): 0
[4]
  MIC: 16 µg/mL
[5]
  fold change (FC): 2
[1]
  EC50: 28.1 µM
[6]
  MIC: 128 µg/mL
[7]
  fold change (FC): 0
[8]
  MIC: 512 µg/mL
[9]
  fold change (FC): 0
[2]
  IC50: 13.1 µM
[10]
  MIC: 64 µg/mL
[11]
  MIC: ≥ 200 µM
[12]
  fold change (FC): 0
[13]
  MIC: 512 µg/mL

## CCCCn1cc(-c2ccnc(N)n2)c2ccc(Br)cc21
[14]
  hemolysis at 1 h, 500 µM: 73%
[1]
  EC50: > 50 µM
[15]
  hemolysis at 1 h, 200 µM: 56%
[2]
  IC50: > 50 µM

## Nc1nccc(-c2c[nH]c3cc(I)ccc23)n1
[3]
  fold change (FC): 0
[4]
  MIC: 16 µg/mL
[5]
  fold change (FC): 0
[1]
  EC50: 29.4 µM
[6]
  MIC: 128 µg/mL
[7]
  fold change (FC): 0
[8]
  MIC: 512 µg/mL
[9]
  fold change (FC): 0
[2]
  IC50: 13.2 µM
[10]
  MIC: 128 µg/mL
[11]
  MIC: ≥ 200 µM
[12]
  fold change (FC): 0
[13]
  MIC: 512 µg/mL

## Nc1ncc(-c2c[nH]c3ccc(F)cc23)[nH]1
[1]
  EC50: > 50 µM
[2]
  IC50: 40.2 µM

## Nc1nccc(-c2c[nH]c3ccc(Br)cc23)n1 [MERIDIANIN C]
[1]
  EC50: > 50 µM
[2]
  IC50: 22.7 µM

## Cn1cc(-c2ccnc(N)n2)c2ccc(Br)cc21
[1]
  EC50: > 50 µM
[2]
  IC50: 26.7 µM

## Cn1cc(-c2ccnc(N)n2)c2cc(Br)ccc21
[3]
  fold change (FC): 2
[4]
  MIC: 8 µg/mL
[5]
  fold change (FC): 8
[1]
  EC50: > 50 µM
[6]
  MIC: 32 µg/mL
[7]
  fold change (FC): 2
[8]
  MIC: 256 µg/mL
[9]
  fold change (FC): 4
[2]
  IC50: 27.8 µM
[10]
  MIC: 16 µg/mL
[11]
  MIC: ≥ 200 µM
[12]
  fold change (FC): 8
[13]
  MIC: 64 µg/mL

## CCCCCn1cc(-c2ccnc(N)n2)c2cc(Br)ccc21
[1]
  EC50: > 50 µM
[2]
  IC50: > 50 µM

## Nc1nc(-c2c[nH]c3ccc(Br)cc23)c[nH]1
[1]
  EC50: > 50 µM
[2]
  IC50: 9.5 µM
[11]
  MIC: 100 µM (≈ 27.7 µg/mL)

## Nc1nccc(-c2c[nH]c3cc(Br)ccc23)n1 [MERIDIANIN D]
[3]
  fold change (FC): 0
[5]
  fold change (FC): 0
[14]
  hemolysis at 1 h, 500 µM: 13%
[1]
  EC50: 51 µM
[7]
  fold change (FC): 0
[15]
  hemolysis at 1 h, 200 µM: 8%
[9]
  fold change (FC): 0
[2]
  IC50: 21.5 µM
[11]
  MIC: 200 µM (≈ 57.8 µg/mL)
[12]
  fold change (FC): 0

## Nc1nccc(-c2c[nH]c3ccccc23)n1
[1]
  EC50: > 50 µM
[2]
  IC50: 29.5 µM

## CCn1cc(-c2ccnc(N)n2)c2cc(Br)ccc21
[1]
  EC50: > 50 µM
[2]
  IC50: 37.1 µM
